Results taken from paper PMC11926516 (Small Methods, 2024).
Read-outs that look alike come from different tables or passages of the source.

Experiments:
HUVEC monolayers = type: cell-based, human; details: 0.1 h after MDS stimulation (1 mA/cm^2 for 7 min)
[1] = tested on: major organs (heart, lung, liver, kidney, spleen); type: in vivo, rats
In short: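 Major organs (heart, lung, liver, kidney, spleen) were taken at the end of the treatment experiment. They were photographed and weighed (n = 3, one-way ANOVA), then paraffin-embedded, serially sectioned and H&E-stained.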

OVX OP rat models [2] = test: Histology of distal femurs; type: in vivo, Sprague–Dawley rats
In short: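 Female Sprague–Dawley rats, 12 weeks old, under pentobarbital anaesthesia. Bilateral ovariectomy via dorsal midline incision; sham rats had matching adipose tissue removed. Rats received PBS or PTH by different delivery methods for 4 weeks. Distal femurs were decalcified 3 weeks, paraffin-embedded and serially sectioned. Stains: H&E, Masson, TRAP kit, and IHC for Col1 (1:100), Ocn (1:200) and Ctsk (1:50). Positive cells per bone surface counted, n = 5, one-way ANOVA.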

[3] = post-SCI, cited from earlier work
OVX OP rat models [4] = test: Plasma bone turnover markers PINP and CTX-I by Elisa in OVX rats; type: in vivo, Sprague–Dawley rats; details: n = 5
[5] = stated consistent with own SCI-PTH group

Compound: CC(=O)OCOC(=O)CN(CC(=O)OCOC(C)=O)c1ccccc1OCCOc1ccccc1N(CC(=O)OCOC(C)=O)CC(=O)OCOC(C)=O [BAPTA‐AM]
- increase in intracellular SFs and disappearance of VE-cadherin fluorescence during the electro-stimulated phase (HUVEC monolayers; inhibitor 20 µM): blocked

Compound: C[C@@H](N)[C@H]1CC[C@H](C(=O)Nc2ccncc2)CC1 [Y27632]
- increase in intracellular SFs and disappearance of VE-cadherin fluorescence during the electro-stimulated phase (HUVEC monolayers; inhibitor 15 µM): blocked

Compound: N.N.N.N.N.N.N.N.N.N.N.N.N.N.[Cl-].[Cl-].[Cl-].[Cl-].[Cl-].[Cl-].[O-2].[O-2].[Ru+3].[Ru+3].[Ru+4] [ruthenium red]
- increase in intracellular SFs and disappearance of VE-cadherin fluorescence during the electro-stimulated phase (HUVEC monolayers; inhibitor 20 µM): blocked

Compound: Human parathyroid hormone (1–34) [PTH]
- histopathological analysis of visceral organs ([1]; MDS-PTH group after one month of PTH treatment, H&E): no structural disruption
- appearance or weight of major organs ([1]; MDS-PTH group compared to SCI-PBS and SCI-PTH groups after one month of PTH treatment, n = 3): no significant difference
- Ctsk+ and Trap+ osteoclasts per bone surface (OVX OP rat models [2]; MDS-PTH group compared to SCI-PTH group, IHC and Trap staining, n = 5): dramatically fewer
- new bone formation (H&E and Masson's staining) (OVX OP rat models [2]; MDS-PTH group compared to SCI-PTH group, OVX rats, 40 µg k^−1g once daily for one month): significantly promoted
- Col+ and OCN+ osteoblasts per bone surface (OVX OP rat models [2]; MDS-PTH group compared with OVX group, IHC, n = 5): more
- Col+ and OCN+ osteoblasts per bone surface (OVX OP rat models [2]; SCI-PTH group compared with OVX group, IHC, n = 5): more
- Col+ and OCN+ osteoblasts per bone surface, difference between delivery methods (OVX OP rat models [2]; SCI-PTH versus MDS-PTH groups, IHC, n = 5): no significant difference
- subcutaneous residue [3]: approximately 20%
- elimination time [3, 5]: 4 h
- time to plasma Cmax [3, 5]: 30 min
- bone formation marker PINP (OVX OP rat models [4]; MDS-PTH group compared to OVX group): increased notably
- bone resorption marker CTX-I (OVX OP rat models [4]; MDS-PTH group compared to SCI-PTH group): significantly lower
- bone formation marker PINP (OVX OP rat models [4]; SCI-PTH group compared to OVX group): increased notably
- bone formation marker PINP, difference between delivery methods (OVX OP rat models [4]; SCI-PTH versus MDS-PTH groups): no significant difference
